According to ChEMBL document CHEMBL4011655, “Conformation-Based Design and Synthesis of Apratoxin A Mimetics Modified at the α,β-Unsaturated Thiazoline Moiety” (J Med Chem, 2017):

Assays:
HCT-116 [1] = experiment: Cytotoxicity against human HCT116 cells assessed as reduction in cell viability after 48 hrs by WST8 assay; type: functional, cell-based; details: HCT-116, 48 h
How it was run: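 HCT-116 cells grown in RPMI 1640 with 10% FBS and penicillin/streptomycin, plated near-confluent at 5 × 10^3 cells/well and left 24 h at 37 °C, 5% CO2. Compounds (DMSO stocks 0.01–100 μM) added to give final 0.1–1000 nM, 1% DMSO vehicle. After 48 h, WST-8 added for 2 h, absorbance read at 450 nm (reference 595 nm), vehicle taken as 100%. IC50 by probit analysis; three independent experiments.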

HCT-116 [2] = experiment: Growth inhibition of human HCT116 cells after 72 hrs by Cell-Titer Glo assay; type: functional; details: HCT-116, 72 h
How it was run: (§1)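 Cells seeded in 384-well plates at 1–3 × 10^3 cells/well and grown 24 h at 37 °C, 5% CO2. Compounds added at final 0.03 nM to 1 μM (10-point), DMSO vehicle at most 0.25%.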

BXPC-3 = experiment: Growth inhibition of human BxPC3 cells after 72 hrs by Cell-Titer Glo assay; type: functional; details: BXPC-3, 72 h; how it was run: as §1
A549 = experiment: Growth inhibition of human A549 cells after 72 hrs by Cell-Titer Glo assay; type: functional; details: A549, 72 h; how it was run: as §1
Huh-7 = experiment: Growth inhibition of human HuH7 cells after 72 hrs by Cell-Titer Glo assay; type: functional; details: Huh-7, 72 h; how it was run: as §1
MKN-74 = experiment: Growth inhibition of human MKN74 cells after 72 hrs by Cell-Titer Glo assay; type: functional; details: MKN-74, 72 h; how it was run: as §1
U-87 MG = experiment: Growth inhibition of human U87MG cells after 72 hrs by Cell-Titer Glo assay; type: functional, U-87MG ATCC; how it was run: as §1
SK-OV-3 = experiment: Growth inhibition of human SKOV3 cells after 72 hrs by Cell-Titer Glo assay; type: functional; details: SK-OV-3, 72 h; how it was run: as §1
[3] = Growth inhibition of human HEC6 cells after 72 hrs by Cell-Titer Glo assay; type: functional; details: HEC-6, 72 h; how it was run: as §1
786-0 = experiment: Growth inhibition of human 786-O cells after 72 hrs by Cell-Titer Glo assay; type: functional; details: 786-0, 72 h; how it was run: as §1
MCF7 = experiment: Growth inhibition of human MCF7 cells after 72 hrs by Cell-Titer Glo assay; type: functional; details: MCF7, 72 h; how it was run: as §1
[4] = Drug metabolism in mouse liver microsomes after 35 mins in presence of NADPH by LC-MS/MS analysis; type: ADME, microsome; details: read-out: Drug metabolism
How it was run: (§2)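 Pooled liver microsomes at 0.1 mg/mL protein with 3.25 mmol/L β-NADPH in 125 mmol/L phosphate buffer. Compound at 100 nmol/L, added in CH3CN. Incubated 37 °C for 35 min, stopped with methanol, held at −20 °C for 30 min, then centrifuged. Parent compound loss measured by LC-MS/MS; duplicate incubations.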

[5] = Drug metabolism in human liver microsomes after 35 mins in presence of NADPH by LC-MS/MS analysis; type: ADME, microsome; details: read-out: Drug metabolism; how it was run: as §2

Structure (SMILES): CC[C@H](C)[C@H]1C(=O)N2CCC[C@H]2C(=O)O[C@H](C(C)(C)C)C[C@@H](C)C[C@H](O)[C@H](C)C(=O)N2CCC(CC2)C(=O)N[C@@H](Cc2ccccc2)C(=O)N(C)[C@@H](C)C(=O)N1C
- IC50 (HCT-116 [1]): 490 nM

Structure (SMILES): CC[C@H](C)[C@H]1C(=O)N2CCC[C@H]2C(=O)O[C@H](C(C)(C)C)C[C@@H](C)C[C@H](O)[C@H](C)C(=O)NCc2cccc(c2)C(=O)N[C@@H](Cc2ccc(OC)cc2)C(=O)N(C)[C@@H](C)C(=O)N1C
- IC50 (HCT-116 [1]): 820 nM

Structure (SMILES): CC[C@H](C)[C@H]1C(=O)N2CCC[C@H]2C(=O)O[C@H](C(C)(C)C)C[C@@H](C)C[C@H](O)[C@H](C)C(=O)N2CCC(CC2)C(=O)N[C@@H](Cc2ccc(-c3ccccc3)cc2)C(=O)N(C)[C@@H](C)C(=O)N1C
- IC50 (HCT-116 [1]): 1.1 nM
- GI50 (HCT-116 [2]): 11 nM
- GI50 (BXPC-3): 4 nM
- GI50 (A549): 6.3 nM
- GI50 (Huh-7): 6.8 nM
- GI50 (MKN-74): 8 nM
- GI50 (U-87 MG): 12 nM
- GI50 (SK-OV-3): 18 nM
- GI50 [3]: 23 nM
- GI50 (786-0): 120 nM
- GI50 (MCF7): > 1000 nM
- metabolised at 35 min [4]: 84%
- metabolised at 35 min [5]: 85%

Structure (SMILES): CC[C@H](C)[C@H]1C(=O)N2CCC[C@H]2C(=O)O[C@H](C(C)(C)C)C[C@@H](C)C[C@H](O)[C@H](C)C(=O)N(C)CCCC(=O)N[C@@H](Cc2ccc(OC)cc2)C(=O)N(C)[C@@H](C)C(=O)N1C
- IC50 (HCT-116 [1]): 340 nM

Structure (SMILES): CC[C@H](C)[C@H]1C(=O)N2CCC[C@H]2C(=O)O[C@H](C(C)(C)C)C[C@@H](C)C[C@H](O)[C@H](C)C(=O)N2CCC(CC2)C(=O)N[C@@H](Cc2ccc(OC)cc2)C(=O)N(C)[C@@H](CC(C)C)C(=O)N1C
- IC50 (HCT-116 [1]): 360 nM

Structure (SMILES): CC[C@H](C)[C@H]1C(=O)N2CCC[C@H]2C(=O)O[C@H](C(C)(C)C)C[C@@H](C)C[C@H](O)[C@H](C)C(=O)N2CCC(CC2)C(=O)N[C@@H](Cc2ccc(OC)cc2)C(=O)N(C)CC(=O)N1C
- IC50 (HCT-116 [1]): 850 nM

Structure (SMILES): CC[C@H](C)[C@H]1C(=O)N2CCC[C@H]2C(=O)O[C@H](C(C)(C)C)C[C@@H](C)C[C@H](O)[C@H](C)C(=O)N(C)CCC(=O)N[C@@H](Cc2ccc(OC)cc2)C(=O)N(C)[C@@H](C)C(=O)N1C
- IC50 (HCT-116 [1]): 3100 nM

Structure (SMILES): COc1ccc(C[C@@H]2NC(=O)C3CCN(CC3)C(=O)[C@@H](C)[C@@H](O)C[C@H](C)C[C@@H](C(C)(C)C)OC(=O)[C@@H]3CCCN3C(=O)[C@H](C(C)C)N(C)C(=O)[C@H](C)N(C)C2=O)cc1
- IC50 (HCT-116 [1]): 130 nM

Structure (SMILES): CC[C@H](C)[C@H]1C(=O)N2CCC[C@H]2C(=O)O[C@H](C(C)(C)C)C[C@@H](C)C[C@H](O)[C@H](C)C(=O)N(C)Cc2cccc(c2)C(=O)N[C@@H](Cc2ccc(OC)cc2)C(=O)N(C)[C@@H](C)C(=O)N1C
- IC50 (HCT-116 [1]): 220 nM

Structure (SMILES): CC[C@H](C)[C@H]1C(=O)N2CCC[C@H]2C(=O)O[C@H](C(C)(C)C)C[C@@H](C)C[C@H](O)[C@H](C)C(=O)N2CCC(CC2)C(=O)N[C@@H](Cc2ccc(Cl)cc2)C(=O)N(C)[C@@H](C)C(=O)N1C
- IC50 (HCT-116 [1]): 69 nM
- GI50 (HCT-116 [2]): 210 nM
- GI50 (BXPC-3): 80 nM
- GI50 (A549): 190 nM
- GI50 (Huh-7): 180 nM
- GI50 (MKN-74): 200 nM
- GI50 (U-87 MG): 320 nM
- GI50 (SK-OV-3): 410 nM
- GI50 [3]: 480 nM
- GI50 (786-0): > 1000 nM
- GI50 (MCF7): > 1000 nM

Structure (SMILES): COc1ccc(C[C@@H]2NC(=O)C3CCN(CC3)C(=O)[C@@H](C)[C@@H](O)C[C@H](C)C[C@@H](C(C)(C)C)OC(=O)[C@@H]3CCCN3C(=O)[C@H](Cc3ccccc3)N(C)C(=O)[C@H](C)N(C)C2=O)cc1
- IC50 (HCT-116 [1]): 710 nM

Structure (SMILES): CC[C@H](C)[C@H]1C(=O)N2CCC[C@H]2C(=O)O[C@H](C(C)(C)C)C[C@@H](C)C[C@H](O)[C@H](C)C(=O)NCCCC(=O)N[C@@H](Cc2ccc(OC)cc2)C(=O)N(C)[C@@H](C)C(=O)N1C
- IC50 (HCT-116 [1]): 2600 nM

Structure (SMILES): CC[C@H](C)[C@H]1C(=O)N2CCC[C@H]2C(=O)O[C@H](C(C)(C)C)C[C@@H](C)C[C@H](O)[C@H](C)C(=O)N2CCC(CC2)C(=O)N[C@@H](Cc2ccc(OC)cc2)C(=O)N(C)[C@@H](Cc2ccccc2)C(=O)N1C
- IC50 (HCT-116 [1]): 1600 nM

Structure (SMILES): CC[C@H](C)[C@H]1C(=O)N2CCC[C@H]2C(=O)O[C@H](C(C)(C)C)C[C@@H](C)C[C@H](O)[C@H](C)C(=O)N2CCC(CC2)C(=O)N[C@@H](Cc2ccc(OC)cc2)C(=O)N(C)[C@@H](C)C(=O)N1C
- IC50 (HCT-116 [1]): 120 nM

Structure (SMILES): COc1ccc(C[C@@H]2NC(=O)C3CCN(CC3)C(=O)[C@@H](C)[C@@H](O)C[C@H](C)C[C@@H](C(C)(C)C)OC(=O)[C@@H]3CCCN3C(=O)[C@H](C)N(C)C(=O)[C@H](C)N(C)C2=O)cc1
- IC50 (HCT-116 [1]): 7500 nM

Structure (SMILES): CC[C@H](C)[C@H]1C(=O)N2CCC[C@H]2C(=O)O[C@H](C(C)(C)C)C[C@@H](C)C[C@H](O)[C@H](C)C(=O)NCCC(=O)N[C@@H](Cc2ccc(OC)cc2)C(=O)N(C)[C@@H](C)C(=O)N1C
- IC50 (HCT-116 [1]): 3400 nM

Structure (SMILES): CC[C@H](C)[C@H]1C(=O)N2CCC[C@H]2C(=O)O[C@H](C(C)(C)C)C[C@@H](C)C[C@H](O)[C@H](C)C2=N[C@@H](/C=C(\C)C(=O)N[C@@H](Cc3ccc(OC)cc3)C(=O)N(C)[C@@H](C)C(=O)N1C)CS2 [APRATOXIN A]
- IC50 (HCT-116 [1]): 2.8 nM
- GI50 (HCT-116 [2]): 11 nM
- GI50 (BXPC-3): 4.9 nM
- GI50 (A549): 6.4 nM
- GI50 (Huh-7): 7.2 nM
- GI50 (MKN-74): 9.7 nM
- GI50 (U-87 MG): 18 nM
- GI50 (SK-OV-3): 31 nM
- GI50 [3]: 39 nM
- GI50 (786-0): 41 nM
- GI50 (MCF7): > 1000 nM

Structure (SMILES): CO[C@@]12[C@H](COC(N)=O)C3=C(C(=O)C(C)=C(N)C3=O)N1C[C@@H]1N[C@@H]12 [MITOMYCIN]
- GI50 (HCT-116 [2]): 200 nM
- GI50 (BXPC-3): 380 nM
- GI50 (A549): 80 nM
- GI50 (Huh-7): 2000 nM
- GI50 (MKN-74): 1700 nM
- GI50 (U-87 MG): 1800 nM
- GI50 (SK-OV-3): 100 nM
- GI50 [3]: 1400 nM
- GI50 (786-0): 210 nM
- GI50 (MCF7): 2500 nM
